Laboratory results as given in ChEMBL document CHEMBL2311311, “Synthesis and in vitro activity of 1,2,4-triazole-ciprofloxacin hybrids against drug-susceptible and drug-resistant bacteria” (Eur J Med Chem, 2013).
≈ marks a conversion by molar mass, not a printed value.

Tests used:
Type in all cases: functional
[1] = tested on: Staphylococcus epidermidis; assay: Antimicrobial activity against Staphylococcus epidermidis ATCC 12228 by broth microdilution method
How it was run: (§1)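 Inocula were saline (0.85% NaCl) suspensions at 0.5 McFarland (150 × 10⁶ CFU/mL). Compounds were first screened by agar dilution on Mueller-Hinton agar, and active ones then went to broth microdilution. MIC is the lowest concentration inhibiting growth. The negative control was medium containing DMSO at the final concentration, without compound.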

Staphylococcus aureus [2] = assay: Antimicrobial activity against Staphylococcus aureus ATCC 25923 by broth microdilution method; how it was run: as §1
Pseudomonas aeruginosa = assay: Antimicrobial activity against Pseudomonas aeruginosa ATCC 9027 by broth microdilution method; how it was run: as §1
Bacillus subtilis = assay: Antimicrobial activity against Bacillus subtilis ATCC 6633 by broth microdilution method; how it was run: as §1
Micrococcus luteus = assay: Antimicrobial activity against Micrococcus luteus ATCC 10240 by broth microdilution method; how it was run: as §1
Bacillus cereus = assay: Antimicrobial activity against Bacillus cereus ATCC 10876 by broth microdilution method; how it was run: as §1
Staphylococcus aureus [3] = assay: Ratio of MBC to MIC for methicillin-resistant Staphylococcus aureus 14001 by broth microdilution method
How it was run: (§2)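 Inoculum in sterile saline (0.85% NaCl), adjusted to 0.5 McFarland (150 × 10⁶ CFU/mL). Compounds first screened by agar dilution on Mueller-Hinton agar, then titrated by broth microdilution. Medium with DMSO at the final concentration and no compound served as negative control. MIC is the lowest concentration inhibiting growth. MBC is the lowest concentration giving >99.9% reduction in CFU of the initial inoculum.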

Escherichia coli = assay: Antimicrobial activity against Escherichia coli ATCC 25922 by broth microdilution method; how it was run: as §1
Proteus mirabilis = assay: Antimicrobial activity against Proteus mirabilis ATCC 12453 by broth microdilution method; how it was run: as §1
Staphylococcus aureus [4] = assay: Antimicrobial activity against methicillin-resistant Staphylococcus aureus 14001 by broth microdilution method; how it was run: as §2

Structure (SMILES)	MIC [1]	MIC (Staphylococcus aureus [2])	MIC (Pseudomonas aeruginosa)	MIC (Bacillus subtilis)	MIC (Micrococcus luteus)	MIC (Bacillus cereus)	Ratio (Staphylococcus aureus [3])	MIC (Escherichia coli)	MIC (Proteus mirabilis)	MBC (Staphylococcus aureus [4])	MIC (Staphylococcus aureus [4])
COc1ccc(-n2c(-c3cccc(Cl)c3)nn(CN3CCN(c4cc5c(cc4F)c(=O)c(C(=O)O)cn5C4CC4)CC3)c2=S)cc1	1.48 µM (≈ 0.979 µg/mL)	1.48 µM (≈ 0.979 µg/mL)	0.36 µM (≈ 0.238 µg/mL)	0.09 µM (≈ 0.0595 µg/mL)	2.95 µM (≈ 1.95 µg/mL)	0.36 µM (≈ 0.238 µg/mL)	1	0.023 µM (≈ 0.0152 µg/mL)	0.023 µM (≈ 0.0152 µg/mL)	0.74 µM (≈ 0.489 µg/mL)	0.74 µM (≈ 0.489 µg/mL)
O=C(O)c1cn(C2CC2)c2cc(N3CCN(Cn4nc(-c5cccc(Cl)c5)n(-c5ccc(Br)cc5)c4=S)CC3)c(F)cc2c1=O	5.51 µM (≈ 3.91 µg/mL)	5.51 µM (≈ 3.91 µg/mL)	1.38 µM (≈ 0.98 µg/mL)	0.34 µM (≈ 0.241 µg/mL)	10.1 µM (≈ 7.17 µg/mL)	1.38 µM (≈ 0.98 µg/mL)	2	0.084 µM (≈ 0.0596 µg/mL)	0.17 µM (≈ 0.121 µg/mL)	5.51 µM (≈ 3.91 µg/mL)	2.76 µM (≈ 1.96 µg/mL)
O=C(O)c1cn(C2CC2)c2cc(N3CCN(Cn4nc(-c5cccc(Cl)c5)n(-c5cccc(I)c5)c4=S)CC3)c(F)cc2c1=O	1.29 µM (≈ 0.977 µg/mL)	1.29 µM (≈ 0.977 µg/mL)	0.16 µM (≈ 0.121 µg/mL)	0.04 µM (≈ 0.0303 µg/mL)	2.58 µM (≈ 1.95 µg/mL)	0.16 µM (≈ 0.121 µg/mL)	8	0.02 µM (≈ 0.0151 µg/mL)	0.04 µM (≈ 0.0303 µg/mL)	5.16 µM (≈ 3.91 µg/mL)	0.64 µM (≈ 0.484 µg/mL)
O=C(O)c1cn(C2CC2)c2cc(N3CCN(Cn4nc(-c5cccc(Cl)c5)n(-c5ccc(I)cc5)c4=S)CC3)c(F)cc2c1=O	5.16 µM (≈ 3.91 µg/mL)	5.16 µM (≈ 3.91 µg/mL)	1.29 µM (≈ 0.977 µg/mL)	0.32 µM (≈ 0.242 µg/mL)	10.3 µM (≈ 7.8 µg/mL)	1.29 µM (≈ 0.977 µg/mL)	2	0.08 µM (≈ 0.0606 µg/mL)	0.16 µM (≈ 0.121 µg/mL)	5.16 µM (≈ 3.91 µg/mL)	2.58 µM (≈ 1.95 µg/mL)
O=C(O)c1cn(C2CC2)c2cc(N3CCN(Cn4nc(-c5cccc(Cl)c5)n(-c5ccc(F)cc5F)c4=S)CC3)c(F)cc2c1=O	0.73 µM (≈ 0.487 µg/mL)	0.73 µM (≈ 0.487 µg/mL)	0.36 µM (≈ 0.24 µg/mL)	0.09 µM (≈ 0.06 µg/mL)	2.92 µM (≈ 1.95 µg/mL)	0.18 µM (≈ 0.12 µg/mL)	1	0.022 µM (≈ 0.0147 µg/mL)	0.022 µM (≈ 0.0147 µg/mL)	0.73 µM (≈ 0.487 µg/mL)	0.73 µM (≈ 0.487 µg/mL)
O=C(O)c1cn(C2CC2)c2cc(N3CCN(Cn4nc(-c5cccc(Cl)c5)n(-c5ccc(Cl)cc5Cl)c4=S)CC3)c(F)cc2c1=O	0.7 µM (≈ 0.49 µg/mL)	1.4 µM (≈ 0.98 µg/mL)	0.17 µM (≈ 0.119 µg/mL)	0.043 µM (≈ 0.0301 µg/mL)	2.78 µM (≈ 1.95 µg/mL)	0.17 µM (≈ 0.119 µg/mL)	64	0.043 µM (≈ 0.0301 µg/mL)	0.043 µM (≈ 0.0301 µg/mL)	44.6 µM (≈ 31.2 µg/mL)	0.7 µM (≈ 0.49 µg/mL)
O=C(O)c1cn(C2CC2)c2cc(N3CCN(Cn4nc(-c5cccc(Cl)c5)n(-c5cc(Cl)cc(Cl)c5)c4=S)CC3)c(F)cc2c1=O	22.3 µM (≈ 15.6 µg/mL)	22.3 µM (≈ 15.6 µg/mL)	11.2 µM (≈ 7.81 µg/mL)	1.4 µM (≈ 0.98 µg/mL)	44.6 µM (≈ 31.2 µg/mL)	5.58 µM (≈ 3.91 µg/mL)	2	0.7 µM (≈ 0.49 µg/mL)	0.7 µM (≈ 0.49 µg/mL)	44.6 µM (≈ 31.2 µg/mL)	22.3 µM (≈ 15.6 µg/mL)
Cn1c(-c2cccc(Cl)c2)nn(CN2CCN(c3cc4c(cc3F)c(=O)c(C(=O)O)cn4C3CC3)CC2)c1=S	0.86 µM (≈ 0.489 µg/mL)	0.86 µM (≈ 0.489 µg/mL)	0.1 µM (≈ 0.0569 µg/mL)	0.053 µM (≈ 0.0302 µg/mL)	1.72 µM (≈ 0.979 µg/mL)	0.21 µM (≈ 0.12 µg/mL)	2	0.053 µM (≈ 0.0302 µg/mL)	0.053 µM (≈ 0.0302 µg/mL)	0.86 µM (≈ 0.489 µg/mL)	0.42 µM (≈ 0.239 µg/mL)
O=C(O)c1cn(C2CC2)c2cc(N3CCNCC3)c(F)cc2c1=O [CIPROFLOXACIN]	1.48 µM (≈ 0.49 µg/mL)	2.96 µM (≈ 0.981 µg/mL)	0.72 µM (≈ 0.239 µg/mL)	0.09 µM (≈ 0.0298 µg/mL)	5.88 µM (≈ 1.95 µg/mL)	0.36 µM (≈ 0.119 µg/mL)	4	0.024 µM (≈ 0.00795 µg/mL)	0.045 µM (≈ 0.0149 µg/mL)	5.92 µM (≈ 1.96 µg/mL)	1.48 µM (≈ 0.49 µg/mL)
CN[C@H](CC(C)C)C(=O)N[C@H]1C(=O)N[C@@H](CC(N)=O)C(=O)N[C@H]2C(=O)N[C@H]3C(=O)N[C@H](C(=O)N[C@H](C(=O)O)c4cc(O)cc(O)c4-c4cc3ccc4O)[C@H](O)c3ccc(c(Cl)c3)Oc3cc2cc(c3O[C@@H]2O[C@H](CO)[C@@H](O)[C@H](O)[C@H]2O[C@H]2C[C@](C)(N)[C@H](O)[C@H](C)O2)Oc2ccc(cc2Cl)[C@H]1O [VANCOMYCIN]										2.7 µM (≈ 3.91 µg/mL)	0.68 µM (≈ 0.986 µg/mL)
